Data from ChEMBL document CHEMBL1152869, “An inhibitor of FtsZ with potent and selective anti-staphylococcal activity” (Science, 2008).
pIC50: −log10 of the molar value. Converted amounts (≈) assume the structure as drawn. The source made the active and inactive calls. No cut-off for these calls is given here.

Assays:
Bacillus subtilis [1] = experiment: Antibacterial activity against Bacillus subtilis bearing FtsZ V307H mutant by broth microdilution method; format: functional
Staphylococcus hominis = experiment: Antibacterial activity against Staphylococcus hominis by broth microdilution method; format: functional
Pseudomonas aeruginosa = experiment: Antibacterial activity against Pseudomonas aeruginosa by broth microdilution method; format: functional
Haemophilus influenzae = experiment: Antibacterial activity against Haemophilus influenzae by broth microdilution method; format: functional
Staphylococcus aureus [2] = experiment: Bactericidal activity against Staphylococcus aureus ATCC 29213 assessed as logarithmic reduction in viable cell numbers at >= MIC after 24 hrs; format: functional
Staphylococcus warneri = experiment: Antibacterial activity against Staphylococcus warneri by broth microdilution method; format: functional
Bacillus subtilis [3] = experiment: Antibacterial activity against Bacillus subtilis bearing FtsZ V307R mutant by broth microdilution method; format: functional
Staphylococcus aureus [4] = experiment: Antibacterial activity against Staphylococcus aureus bearing FtsZ N263K mutant by broth microdilution method; format: functional
Bos taurus [5] = species: Bos taurus; experiment: Inhibition of bovine brain tubulin polymerization at 64 ug/ml
Escherichia coli = experiment: Antibacterial activity against Escherichia coli by broth microdilution method; format: functional
Bacillus subtilis [6] = experiment: Antibacterial activity against Bacillus subtilis bearing FtsZ A47P mutant by broth microdilution method; format: functional
Staphylococcus aureus [7] = experiment: Antibacterial activity against multidrug-resistant Staphylococcus aureus by broth microdilution method; format: functional
Staphylococcus aureus [8] = experiment: Antibacterial activity against Staphylococcus aureus Smith ATCC 19636 in sc dosed CD1 mouse septicemia model assessed as survival after 7 days; format: functional
How it was run: (§1)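 At 1 h post-infection they received a single SC or IV dose of 3, 10 or 30 mg/kg. Controls were vehicle only and vancomycin 3 mg/kg by the same route. Mortality was recorded daily for 7 days, and ED50 was derived from dose-dependent survival.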

Staphylococcus aureus [9] = experiment: Antibacterial activity against Staphylococcus aureus bearing FtsZ R191P mutant by broth microdilution method; format: functional
[10] = biological target: T1, Cell division protein FtsZ (Staphylococcus aureus) (UniProt P0A031); experiment: (§2) Inhibition of Staphylococcus aureus FtsZ GTPase activity
T1 sequence (whole entry): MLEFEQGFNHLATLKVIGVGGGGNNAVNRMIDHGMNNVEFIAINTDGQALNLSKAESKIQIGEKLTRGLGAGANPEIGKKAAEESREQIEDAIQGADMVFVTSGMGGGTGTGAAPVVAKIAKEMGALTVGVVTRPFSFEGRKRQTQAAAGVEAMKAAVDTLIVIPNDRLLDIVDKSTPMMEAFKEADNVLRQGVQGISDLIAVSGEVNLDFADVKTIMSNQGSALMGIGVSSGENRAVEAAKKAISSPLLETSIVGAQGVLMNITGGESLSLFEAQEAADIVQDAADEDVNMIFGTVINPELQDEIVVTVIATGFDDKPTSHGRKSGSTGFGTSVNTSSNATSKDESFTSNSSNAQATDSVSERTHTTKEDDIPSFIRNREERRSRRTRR
How it was run: (§3)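 S. aureus FtsZ cloned, overexpressed and purified; in vitro GTPase activity measured across a compound concentration series; IC50 derived from concentration-dependent inhibition.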

[11] = biological target: T2, Cell division protein FtsZ (Staphylococcus aureus, UniProt P0A031); experiment: as §2; how it was run: as §3
T2 sequence (P0A031 whole entry): T1 sequence (whole entry)

Staphylococcus aureus [12] = experiment: Antibacterial activity against Staphylococcus aureus by broth microdilution method; format: functional
Bacillus subtilis [13] = experiment: Antibacterial activity against Bacillus subtilis by broth microdilution method; format: functional
Staphylococcus aureus [14] = experiment: Inhibition of cell division in Staphylococcus aureus ATCC 29213 assessed as enlargement of cells at 2 ug/ml by phase contrast microscopy; format: functional, organism-based
How it was run: (§4)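 S. aureus ATCC 29213 cells grown with or without compound at 2 μg/ml; cell morphology examined by phase-contrast microscopy.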

Staphylococcus aureus [15] = experiment: Antibacterial activity against Staphylococcus aureus Smith ATCC 19636 in CD1 mouse septicemia model assessed as survival at 30 mg/kg, sc after 7 days relative to control; format: functional; conditions: 168 h, route subcutaneous; how it was run: as §1
HepG2 = experiment: Cytotoxicity against human HepG2 cells; format: cell-based
[16] = test system: Staphylococcus saprophyticus; experiment: Antibacterial activity against Staphylococcus saprophyticus by broth microdilution method; format: functional
Staphylococcus aureus [17] = experiment: Antibacterial activity against Staphylococcus aureus bearing FtsZ G266S mutant by broth microdilution method; format: functional
[18] = test system: Staphylococcus lugdunensis; experiment: Antibacterial activity against Staphylococcus lugdunensis by broth microdilution method; format: functional
Staphylococcus aureus [19] = experiment: Antibacterial activity against Staphylococcus aureus Smith ATCC 19636 in CD1 mouse septicemia model assessed as survival at 30 mg/kg, iv after 7 days relative to control; format: functional; conditions: 168 h; how it was run: as §1
Streptococcus pneumoniae = experiment: Antibacterial activity against Streptococcus pneumoniae by broth microdilution method; format: functional
Staphylococcus aureus [20] = experiment: Antibacterial activity against Staphylococcus aureus Smith ATCC 19636 in iv dosed CD1 mouse septicemia model assessed as survival after 7 days; format: functional; how it was run: as §1
[21] = biological target: T3, Cell division protein FtsZ (Bacillus subtilis (strain 168)) (UniProt P17865); experiment: Inhibition of GFP-FtsZ localization in Bacillus subtilis 2020 assessed as protein mislocalization to assemble into cytokinetic ring at 8 ug/ml by florescence microscopy
T3 sequence (whole entry): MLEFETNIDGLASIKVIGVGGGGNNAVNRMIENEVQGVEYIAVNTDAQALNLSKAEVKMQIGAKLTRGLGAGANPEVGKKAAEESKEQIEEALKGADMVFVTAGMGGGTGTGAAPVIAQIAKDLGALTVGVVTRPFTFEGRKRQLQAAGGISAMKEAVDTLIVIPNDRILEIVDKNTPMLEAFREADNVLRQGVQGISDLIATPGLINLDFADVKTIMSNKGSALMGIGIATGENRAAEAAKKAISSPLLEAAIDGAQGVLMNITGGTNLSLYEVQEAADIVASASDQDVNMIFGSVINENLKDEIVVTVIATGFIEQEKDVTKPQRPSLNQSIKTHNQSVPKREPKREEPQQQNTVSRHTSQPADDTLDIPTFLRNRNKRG
How it was run: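 B. subtilis 2020 carrying gfp-ftsZ cultured with or without compound at 8 μg/ml; FtsZ localization visualized by fluorescence microscopy.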

Staphylococcus aureus [22] = experiment: Bactericidal activity against Staphylococcus aureus ATCC 29213 assessed as reduction in cell viability at 2 ug/ml within 24 hrs by serial dilution method
Saccharomyces cerevisiae = experiment: Antifungal activity against Saccharomyces cerevisiae by broth microdilution method; format: functional
Staphylococcus aureus [23] = experiment: Antibacterial activity against Staphylococcus aureus bearing FtsZ G193D mutant by broth microdilution method; format: functional
Staphylococcus aureus [24] = experiment: Antibacterial activity against Staphylococcus aureus Smith ATCC 19636 in ip dosed CD1 mouse septicemia model assessed as survival administered 1 hr postinfection measured after 7 days; format: functional
Staphylococcus aureus [25] = experiment: Inhibition of cell division in Staphylococcus aureus ATCC 29213 assessed as enlargement of cells at 2 ug/ml within 2 hrs by phase contrast microscopy; format: functional, organism-based; how it was run: as §4
Bacillus subtilis [26] = experiment: Antibacterial activity against Bacillus subtilis bearing FtsZ G196A mutant by broth microdilution method; format: functional
[27] = test system: Staphylococcus haemolyticus; experiment: Antibacterial activity against Staphylococcus haemolyticus by broth microdilution method; format: functional
Bos taurus [28] = species: Bos taurus; experiment: Enhancement of bovine brain tubulin polymerization at 64 ug/ml
Bacillus subtilis [29] = experiment: Inhibition of cell division in Bacillus subtilis 168 assessed as elongation of cells at 2 ug/ml by phase contrast microscopy; format: functional, organism-based; conditions: subsp. subtilis str. 168
How it was run: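 B. subtilis 168 cells grown with or without compound at 2 μg/ml; cell morphology examined by phase-contrast microscopy.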

[30] = test system: Staphylococcus epidermidis; experiment: Antibacterial activity against Staphylococcus epidermidis by broth microdilution method; format: functional
Staphylococcus aureus [31] = experiment: Antibacterial activity against methicillin-resistant Staphylococcus aureus by broth microdilution method; format: functional
Enterococcus faecalis = experiment: Antibacterial activity against Enterococcus faecalis by broth microdilution method; format: functional
Staphylococcus aureus [32] = experiment: Antibacterial activity against Staphylococcus aureus bearing FtsZ G196A mutant by broth microdilution method; format: functional
Staphylococcus aureus [33] = experiment: Antibacterial activity against Staphylococcus aureus bearing FtsZ V214F mutant by broth microdilution method; format: functional
Bacillus subtilis [34] = experiment: Inhibition of cell division in Bacillus subtilis 168 at 50 uM by phase contrast microscopy; format: functional, organism-based; conditions: subsp. subtilis str. 168
Bos taurus [35] = species: Bos taurus; experiment: Enhancement of bovine brain tubulin polymerization at 25 uM

Question: How did the MIC (Bacillus subtilis [1]) turn out when NC(=O)c1c(F)ccc(OCc2nc3cc(Cl)cnc3s2)c1F was run?
Answer: 2 µg/mL (≈ 5.62 µM)

Question: And the MIC (Staphylococcus hominis)?
Answer: 1 µg/mL (≈ 2.81 µM)

Question: What about the MIC (Pseudomonas aeruginosa) of the same compound?
Answer: > 64 µg/mL

Question: What about the MIC (Haemophilus influenzae) of the same compound?
Answer: > 64 µg/mL

Question: What about the Activity (Staphylococcus aureus [2]) of the same compound?
Answer: >3

Question: What about the MIC (Staphylococcus warneri) of the same compound?
Answer: 1 µg/mL (≈ 2.81 µM)

Question: What about the MIC (Bacillus subtilis [3]) of the same compound?
Answer: 8 µg/mL (≈ 22.5 µM)

Question: And the MIC (Staphylococcus aureus [4])?
Answer: > 512 µg/mL

Question: And the Activity (Bos taurus [5])?
Answer: inactive

Question: What about the MIC (Escherichia coli) of the same compound?
Answer: > 64 µg/mL

Question: What about the MIC (Bacillus subtilis [6]) of the same compound?
Answer: 1 µg/mL (≈ 2.81 µM)

Question: What about the MIC (Staphylococcus aureus [7]) of the same compound?
Answer: 1 µg/mL (≈ 2.81 µM)

Question: What about the Activity (Staphylococcus aureus [8]) of the same compound?
Answer: Dose-dependent effect

Question: What about the ED50 (Staphylococcus aureus [8]; 168 h) of the same compound?
Answer: 7.3 mg/kg

Question: What about the MIC (Staphylococcus aureus [9]) of the same compound?
Answer: > 512 µg/mL

Question: And the Activity [10]?
Answer: Dose-dependent effect

Question: And the pIC50 [11]?
Answer: 6.81

Question: What about the MIC (Staphylococcus aureus [12]) of the same compound?
Answer: 1 µg/mL (≈ 2.81 µM)

Question: And the MIC (Bacillus subtilis [13])?
Answer: 0.5 µg/mL (≈ 1.41 µM)

Question: And the Activity (Staphylococcus aureus [14])?
Answer: Active

Question: What about the survival at 30 mg/kg (Staphylococcus aureus [15]) of the same compound?
Answer: 100%

Question: What about the IC50 (HepG2) of the same compound?
Answer: > 64 µg/mL

Question: And the MIC [16]?
Answer: 1 µg/mL (≈ 2.81 µM)

Question: What about the MIC (Staphylococcus aureus [17]) of the same compound?
Answer: > 512 µg/mL

Question: And the MIC [18]?
Answer: 1 µg/mL (≈ 2.81 µM)

Question: And the survival at 30 mg/kg (Staphylococcus aureus [19])?
Answer: 100%

Question: And the MIC (Streptococcus pneumoniae)?
Answer: > 64 µg/mL

Question: What about the Activity (Staphylococcus aureus [20]) of the same compound?
Answer: Dose-dependent effect

Question: And the ED50 (Staphylococcus aureus [20]; 168 h)?
Answer: 10.2 mg/kg

Question: And the Activity [21]?
Answer: Active

Question: And the Activity (Staphylococcus aureus [22])?
Answer: Active

Question: And the MIC (Saccharomyces cerevisiae)?
Answer: > 64 µg/mL

Question: And the MIC (Staphylococcus aureus [23])?
Answer: > 512 µg/mL

Question: What about the ED50 (Staphylococcus aureus [24]) of the same compound?
Answer: 3.1 mg/kg

Question: And the Activity (Staphylococcus aureus [25])?
Answer: Active

Question: What about the MIC (Bacillus subtilis [26]) of the same compound?
Answer: > 64 µg/mL

Question: What about the MIC [27] of the same compound?
Answer: 0.5 µg/mL (≈ 1.41 µM)

Question: And the Activity (Bos taurus [28])?
Answer: inactive

Question: And the Activity (Bacillus subtilis [29])?
Answer: Active

Question: What about the MIC [30] of the same compound?
Answer: 1 µg/mL (≈ 2.81 µM)

Question: What about the MIC (Staphylococcus aureus [31]) of the same compound?
Answer: 1 µg/mL (≈ 2.81 µM)

Question: And the MIC (Enterococcus faecalis)?
Answer: > 64 µg/mL

Question: And the MIC (Staphylococcus aureus [32])?
Answer: > 512 µg/mL

Question: What about the MIC (Staphylococcus aureus [33]) of the same compound?
Answer: > 512 µg/mL

Question: With COc1cccc(C(N)=O)c1 as the compound, how does the MIC (Bacillus subtilis [1]) read?
Answer: 4100 µg/mL (≈ 27100 µM)

Question: What about the MIC (Bacillus subtilis [3]) of the same compound?
Answer: > 8190 µg/mL

Question: What about the MIC (Bacillus subtilis [6]) of the same compound?
Answer: > 8190 µg/mL

Question: What about the MIC (Staphylococcus aureus [12]) of the same compound?
Answer: 2050 µg/mL (≈ 13500 µM)

Question: And the MIC (Bacillus subtilis [13])?
Answer: 2050 µg/mL (≈ 13500 µM)

Question: What about the MIC (Bacillus subtilis [26]) of the same compound?
Answer: 1020 µg/mL (≈ 6770 µM)

Question: With CC(=O)O[C@H]1C(=O)[C@@]2(C)[C@H]([C@H](OC(=O)c3ccccc3)[C@]3(O)C[C@H](OC(=O)[C@H](O)[C@@H](NC(=O)c4ccccc4)c4ccccc4)C(C)=C1C3(C)C)[C@]1(OC(C)=O)CO[C@@H]1C[C@@H]2O as the compound, how does the Activity (Bacillus subtilis [34]) read?
Answer: inactive

Question: What about the Activity (Bos taurus [35]) of the same compound?
Answer: Active
